Hits are enriched below; roughly 3.5% of the tested compounds scored in any of these assays.
MrgX1 antag: blocks BAM8-22 activation of human MrgX1 receptor | MRGX1-HEK293 calcium flux, Fluo-4, BAM8-22 antagonism; hits give low values | AID 588676 | Q96LB2 | actives 1.3% (n = 310,000) | B-score at 10 µM;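 active means calcium-response B-score plate-corrected more than 3 library SD below zero, starting fluorescence within 5 deviations, no agonist response on first addition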;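 further: peak minus trough fluorescence over baseline after final BAM8-22 challenge near maximal dose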
Target sequence (Q96LB2 whole entry, looked up): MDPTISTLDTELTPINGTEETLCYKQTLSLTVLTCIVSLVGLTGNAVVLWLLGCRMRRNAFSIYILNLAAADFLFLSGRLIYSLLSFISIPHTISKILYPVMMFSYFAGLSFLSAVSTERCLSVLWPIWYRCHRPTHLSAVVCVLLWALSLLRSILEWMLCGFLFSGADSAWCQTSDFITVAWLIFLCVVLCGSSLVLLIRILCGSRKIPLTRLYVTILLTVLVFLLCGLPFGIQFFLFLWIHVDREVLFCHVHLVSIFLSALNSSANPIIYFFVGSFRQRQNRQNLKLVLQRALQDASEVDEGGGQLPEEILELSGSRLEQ
MrgX1 ag: human MrgX1 receptor agonism, primary screen. AID 588627. B-score at 10 µM. MrgX1-HEK293 cells, Fluo-4 calcium fluorescence, agonist mode; hits give high values. actives 0.44% (n = 310,000). Q96LB2;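 active means calcium response B-score plate-corrected fluorescence ratio at least 3 library SD, with starting fluorescence B-score inside 5 SD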
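Test system: HEK293 cells stably expressing human MrgX1 receptor; Input: fifteen thousand cells per well; Dosing: compound delivered in addition one of three; Schedule: overnight seeding, then 1 h dark dye loading; Technique: Fluo-4 NW calcium fluorescence; Measure: B-scored fluorescence response ratio; Controls: positive and negative controls per plate.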
MrgX1 allo act: allosterically activates human MrgX1 receptor signaling; Q96LB2; actives 0.63% (n = 310,000); B-score at 10 µM; MrgX1-HEK293, Fluo-4 calcium flux, FDSS; hits give high values;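 active means plate-corrected calcium response at least 3 library SD above typical, normal starting fluorescence, not activating the receptor alone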;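 further: compound read alongside a low EC10 to EC30 dose of BAM8-22 agonist; peak minus trough fluorescence over baseline measured at the second addition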
RGS4 block: human RGS4 inhibition | P49798 | HEK293 M3R/RGS4 inducible, Fluo-4 calcium flux; hits give high values; triggered by carbachol at its EC20 | B-score at 10 µM | actives 0.45% (n = 310,000) | AID 463165;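 active means B-score, a plate-corrected calcium signal, over three deviations above library mean, with baseline fluorescence within five deviations of library mean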;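 further: RGS4 expression induced by doxycycline in cells with stable M3 receptor; B-score is computed from the integrated fluorescence ratio over baseline after carbachol; higher B-score means a larger calcium signal and so more RGS4 inhibition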
Target sequence (P49798 whole entry, looked up): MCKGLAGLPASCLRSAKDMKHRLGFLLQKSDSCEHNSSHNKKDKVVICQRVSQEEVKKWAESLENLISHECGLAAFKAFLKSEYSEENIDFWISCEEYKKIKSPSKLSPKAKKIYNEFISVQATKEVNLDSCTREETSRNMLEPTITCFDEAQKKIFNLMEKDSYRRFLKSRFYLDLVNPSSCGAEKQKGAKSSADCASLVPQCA
RGS4 act: RGS4 potentiation or activation; HEK293 M3R/inducible RGS4, carbachol calcium flux Fluo4; hits give low values; actives 0.92% (n = 310,000); B-score at 10 µM; AID 463111;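 active means B-score of the integrated calcium signal more than 4 SD below the library mean, with starting fluorescence not abnormally high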;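 further: negative B-score means reduced calcium response which marks RGS4 activation or potentiation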
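Reagent: ECmax carbachol challenge; Test system: M3R-expressing HEK293 line, RGS4 induced by doxycycline; Schedule: overnight RGS4 induction, 30 min dye load 37 °C, 20 min compound RT; Detection: calcium dye Fluo4 fluorescence; Read-out: Agonist-evoked peak-minus-minimum fluorescence over baseline, integrated ratio, B score.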
RGS4 block valid: RGS4 inhibitor validation | shares compounds with RGS4 block | calcium response, % at 10 µM | actives 65% (n = 1,700) | HEK293 M3R/RGS4, carbachol calcium Fluo-4 fluorescence; carbachol added at its EC20; 0 = buffer wells, 100 = carbachol control;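 active means duplicate-averaged calcium response above the buffer-only control mean plus 5 SD of those controls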;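 further: integrated fluorescence ratio F max minus min over baseline F0; higher response in RGS4-induced cells means RGS4 inhibition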
RGS4 uninduced: counter-screen for RGS4 inhibitors: effect in non-induced cells | shares compounds with RGS4 block | HEK293 M3R non-induced, carbachol calcium Fluo-4; submaximal (EC20) carbachol stimulus; buffer wells 0%, carbachol control wells 100% | activity (percent), % at 10 µM | actives 20% (n = 1,900) | AID 493000; call rule not given here;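 further: RGS4 induction absent so cells express M3R without RGS4; higher means more calcium signal and flags a non-specific hit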
M3R basal Ca ctr: second RGS4 inhibitor counter-screen in uninduced cells lacking carbachol. shares compounds with RGS4 block. actives 22% (n = 1,900). HEK293 M3R/RGS4 non-induced, Fluo-4 calcium, no carbachol; normalised: buffer wells 0%, carbachol wells 100%. calcium response (agonist-mode artifact), % at 10 µM;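 active means duplicate-averaged calcium rise in uninduced cells above buffer wells' mean plus 5 SD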
* marks the source's active call; other numbers are inactive results; i = inactive; x = no result shown.

SMILES	MrgX1 antag	MrgX1 ag	MrgX1 allo act	RGS4 block	RGS4 act	RGS4 block valid	RGS4 uninduced	M3R basal Ca ctr
CC(=O)NCc1ccc(C(=O)CCl)s1	i	i	i	i	i	x	x	x
Cc1ccc(CNC(=O)Cc2ccc(-c3ccccc3)cc2)cc1	i	i	i	i	i	x	x	x
Cc1ccnc(NS(=O)(=O)c2ccc(NC(=O)CC(C)c3ccccc3)cc2)n1 (stereo not drawn)	i	i	i	6.22*	i	5.0%*	i	i
CCOC(=O)N1CCc2c(sc3c2c(=O)n(Cc2ccccc2)c(=O)n3Cc2cccc(C)c2)C1	i	i	i	6.84*	i	31.5%*	38.5%*	i
CN(C)S(=O)(=O)c1cccc(NC(=O)c2cc(=O)[nH]c(=O)[nH]2)c1	i	i	i	i	i	x	x	x
CC(=O)Nc1cc(S(=O)(=O)Nc2ccccc2C)c(C)cc1C	i	i	i	i	i	x	x	x
CC1=NOC(=O)/C1=C/c1ccc(O)c(Cl)c1	i	37.4*	i	8.25*	i	17.0%*	i	50.5%*
COc1ccc(N=Cc2[nH]c3ccccc3c2O)cc1	i	i	i	i	i	x	x	x
CCOc1ccc2nc(Cl)c(/C=C/C(=O)c3ccco3)cc2c1	i	i	i	9.51*	i	i	40.5%*	i
CSc1nc(N(C)CCO)c2sc3nc(-c4ccco4)c4c(c3c2n1)CCC4	i	i	i	4.9*	i	i	i	10.5%*
CCc1ccccc1NC(=O)CCc1c(C)nc(SC)nc1C	i	i	i	i	i	x	x	x
Oc1cccc(-c2nc3ccccc3s2)c1	i	i	i	i	i	x	x	x
Cc1cccc(OCCSc2nc3ccccc3n2CC(=O)O)c1	i	i	i	i	i	x	x	x
CCn1cc([N+](=O)[O-])c(C(=O)N2N=C(c3ccc(Cl)c(Cl)c3)CC2c2ccccc2O)n1 (stereo not drawn)	i	i	i	6.39*	i	21.5%*	i	i
O=C(/C=C/NNC(=O)c1ccc(Cl)cc1)c1ccccc1	i	i	i	6.12*	i	i	i	i
Cc1ccc(C(C[N+](=O)[O-])Sc2ccc(N)cc2)cc1 (stereo not drawn)	i	32.9*	i	14.2*	i	28.0%*	i	i
O=[N+]([O-])/C=C\c1ccc(N2CCCC2)c(F)c1	x	x	x	35.7*	i	33.5%*	i	75.0%*
CC(=O)Nc1ccc(-c2nnc(SCC(=O)Nc3ccc4c(c3)oc3ccccc34)n2C)cc1	i	i	i	i	i	x	i	16.0%*
Cc1cc(C(=O)N2CCCC(C(=O)c3cc(F)ccc3F)C2)c(C)o1 (stereo not drawn)	i	i	i	i	i	x	x	x
Cc1cccc(N2CCN(C(=O)c3cccc(N4CCCC4=O)c3)C(C)C2)c1 (stereo not drawn)	i	i	i	i	i	x	x	x
CCOC(=O)CSC1=NC(=O)/C(=C/c2ccc(OC)cc2)S1	i	i	i	4.85*	i	33.5%*	i	85.0%*
CC(=O)c1c[nH]c(C(=O)NCc2ccccc2Cl)c1	i	i	i	5.22*	i	i	i	i
Cc1ccc(/C=C(\NC(=O)c2ccc(C)cc2)c2nc(=S)[nH][nH]2)cc1	i	i	i	10.6*	i	35.0%*	43.5%*	i
CC(Oc1ccccc1)C(=O)Nc1ccc(C(N)=O)cc1 (stereo not drawn)	i	i	i	i	i	x	x	x
CCOC(=O)COc1coc(CN2CCN(c3ccc(F)cc3)CC2)cc1=O	i	i	i	i	i	x	x	x
SMILES	MrgX1 antag	MrgX1 ag	MrgX1 allo act	RGS4 block	RGS4 act	RGS4 block valid	RGS4 uninduced	M3R basal Ca ctr
O=C(NCc1ccccc1)c1ccccc1NC(=O)C1CCCCC1	i	i	i	i	i	x	x	x
Cc1nnc(Sc2cc(NCCO)c([N+](=O)[O-])c3nonc23)s1	x	x	x	i	i	i	i	i
Cc1cc2nc(CS)[nH]c2cc1C	i	i	i	5.92*	i	28.0%*	i	i
COC(=O)c1c(NC(=O)CC2SC(N)=NC2=O)sc2c1CCC(C)C2 (stereo not drawn)	i	i	i	i	i	x	i	i
CCCC(=O)OCCNc1cc(Sc2nccn2C)c2nonc2c1[N+](=O)[O-]	i	i	i	13.1*	i	59.0%*	i	i
CCOC(=O)/C(=C\c1cn(C)c2ccccc12)[N+](=O)[O-]	-4.6*	i	i	5.8*	i	34.0%*	i	20.0%*
CN(CC(=O)Nc1c(Cl)cccc1Cl)C(=O)CCC1CCCC1	i	i	i	i	i	x	x	x
CCOc1ccc(C(=O)CCN2CCCCCC2)cc1	i	i	i	11.5*	i	i	i	20.5%*
COc1ccc(/C=C2/S/C(=N/S(=O)(=O)Cc3ccccc3)NC2=O)cc1OC	i	i	i	7.78*	i	19.5%*	48.0%*	i
CC1=NN(c2ccc(C)c(C)c2)C(=O)C1C(c1cccc(O)c1)C1C(=O)N(c2ccc(C)c(C)c2)N=C1C (stereo not drawn)	i	i	i	15.4*	i	13.5%*	i	i
O=C1Nc2ccccc2C1=Nc1cccc(Cl)c1	i	50.6*	i	41.3*	i	28.0%*	54.5%*	16.0%*
NC(=O)CC(NC(=O)Cc1ccc(Cl)cc1)c1ccc(NC2CCN(Cc3ccccc3)CC2)c([N+](=O)[O-])c1 (stereo not drawn)	i	i	i	i	i	i	i	i
CC(C)(C)c1nn(-c2ccccc2)c2nc(Cl)c(C=O)cc12	i	i	i	5.01*	i	13.0%*	30.0%*	i
CCOC(=O)C1CCN(C(c2cc3ccc(C)c(C)c3[nH]c2=O)c2nnnn2C2CCCCC2)CC1 (stereo not drawn)	i	i	i	i	i	i	i	19.0%*
